Reference: ChEMBL document CHEMBL3739271, “Synthesis and evaluation of a series of resveratrol analogues as potent anti-cancer agents that target tubulin” (2015)

Columns and labels:
Assay type in all cases: functional
CCRF-CEM = test: Cytotoxicity against human CCRF-CEM cells by SRB assay
How it was run: (§1)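 NCI 60 human tumor cell line panel, sulforhodamine B (SRB) protein-stain read-out. Compounds were first screened at a single dose of 10^-5 M, and selected compounds were then tested in a five-dose format. GI50 is the drug concentration giving a 50% reduction in net protein increase relative to control cells.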

[1] = Cytotoxicity against human HL-60(TB) cells by SRB assay
How it was run: (§2)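 NCI 60-cell-line panel using sulforhodamine B protein stain. Initial single-dose screen at 10^-5 M, then five-dose testing. GI50 is the drug concentration giving a 50% reduction in net protein increase relative to control cells.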

K562 = test: Cytotoxicity against human K562 cells by SRB assay; how it was run: as §1
[2] = Cytotoxicity against human MOLT4 cells by SRB assay; conditions: MOLT-4; how it was run: as §1
[3] = Cytotoxicity against human RPMI8226 cells by SRB assay; conditions: RPMI-8226; how it was run: as §1
SR = test: Cytotoxicity against human SR cells by SRB assay; how it was run: as §1
A549 = test: Cytotoxicity against human A549 cells by SRB assay; how it was run: as §1
[4] = Cytotoxicity against human HOP62 cells by SRB assay; conditions: HOP-62; how it was run: as §1
[5] = Cytotoxicity against human HOP92 cells by SRB assay; conditions: HOP-92; how it was run: as §1
NCI-H23 = test: Cytotoxicity against human NCI-H23 cells by SRB assay; how it was run: as §1
NCI-H522 = test: Cytotoxicity against human NCI-H522 cells by SRB assay; how it was run: as §1
[6] = Cytotoxicity against human COLO205 cells by SRB assay; conditions: COLO 205; how it was run: as §1
[7] = Cytotoxicity against human HCC2998 cells by SRB assay; conditions: HCC 2998; how it was run: as §1
[8] = Cytotoxicity against human HCT116 cells by SRB assay; conditions: HCT-116; how it was run: as §1
[9] = Cytotoxicity against human HCT15 cells by SRB assay; conditions: HCT-15; how it was run: as §1
HT-29 = test: Cytotoxicity against human HT-29 cells by SRB assay; how it was run: as §1
KM12 = test: Cytotoxicity against human KM12 cells by SRB assay; how it was run: as §1
[10] = Cytotoxicity against human SW620 cells by SRB assay; conditions: SW-620; how it was run: as §1
[11] = Cytotoxicity against human SF268 cells by SRB assay; conditions: SF-268; how it was run: as §1
[12] = Cytotoxicity against human SF295 cells by SRB assay; conditions: SF-295; how it was run: as §1
[13] = Cytotoxicity against human SF539 cells by SRB assay; conditions: SF-539; how it was run: as §1
[14] = Cytotoxicity against human SNB19 cells by SRB assay; conditions: SNB-19; how it was run: as §1
[15] = Cytotoxicity against human SNB75 cells by SRB assay; conditions: SNB-75; how it was run: as §1
U-251 = test: Cytotoxicity against human U251 cells by SRB assay; how it was run: as §1
[16] = Cytotoxicity against human LOXIMVI cells by SRB assay; conditions: LOX IMVI; how it was run: as §2
M14 = test: Cytotoxicity against human M14 cells by SRB assay; how it was run: as §1
SK-MEL-2 = test: Cytotoxicity against human SK-MEL-2 cells by SRB assay; how it was run: as §1
SK-MEL-28 = test: Cytotoxicity against human SK-MEL-28 cells by SRB assay; how it was run: as §1
SK-MEL-5 = test: Cytotoxicity against human SK-MEL-5 cells by SRB assay; how it was run: as §1
[17] = Cytotoxicity against human UACC62 cells by SRB assay; conditions: UACC-62; how it was run: as §1
[18] = Cytotoxicity against human IGROV1 cells by SRB assay; conditions: IGROV-1; how it was run: as §2
[19] = Cytotoxicity against human OVCAR3 cells by SRB assay; conditions: OVCAR-3; how it was run: as §1
[20] = Cytotoxicity against human OVCAR4 cells by SRB assay; conditions: OVCAR-4; how it was run: as §1
[21] = Cytotoxicity against human SKOV3 cells by SRB assay; conditions: SK-OV-3; how it was run: as §1
786-0 = test: Cytotoxicity against human 786-0 cells by SRB assay; how it was run: as §1
A498 = test: Cytotoxicity against human A498 cells by SRB assay; how it was run: as §1
ACHN = test: Cytotoxicity against human ACHN cells by SRB assay; how it was run: as §1
CAKI-1 = test: Cytotoxicity against human CAKI-1 cells by SRB assay; how it was run: as §1
[22] = Cytotoxicity against human UO31 cells by SRB assay; conditions: UO-31; how it was run: as §1
MDA-MB-435 = test: Cytotoxicity against human MDA-MB-435 cells by SRB assay; how it was run: as §1
NCI/ADR-RES = test: Cytotoxicity against human NCI/ADR-RES cells by SRB assay; how it was run: as §1
MCF7 = test: Cytotoxicity against human MCF7 cells by SRB assay; how it was run: as §1
MDA-MB-231 = test: Cytotoxicity against human MDA-MB-231 cells by SRB assay; how it was run: as §1
[23] = Cytotoxicity against human Hs578T cells by SRB assay; conditions: Hs-578T; how it was run: as §1
MDA-MB-468 = test: Cytotoxicity against human MDA-MB-468 cells by SRB assay; how it was run: as §1

COc1ccc(/C=C\c2cc(OC)c(OC)c(OC)c2)cc1O [COMBRETASTATIN A4]
GI50 (CCRF-CEM): 3 nM
GI50 [1]: 2 nM
GI50 (K562): 2 nM
GI50 [2]: 3 nM
GI50 [3]: 3 nM
GI50 (SR): 3 nM
GI50 (A549): 16 nM
GI50 [4]: 3 nM
GI50 [5]: 3 nM
GI50 (NCI-H23): 3 nM
GI50 (NCI-H522): 2 nM
GI50 [6]: 100 nM
GI50 [7]: 63 nM
GI50 [8]: 3 nM
GI50 [9]: 4 nM
GI50 (HT-29): 100 nM
GI50 (KM12): 5 nM
GI50 [10]: 3 nM
GI50 [11]: 6 nM
GI50 [12]: 4 nM
GI50 [13]: 3 nM
GI50 [14]: 4 nM
GI50 [15]: 8 nM
GI50 (U-251): 4 nM
GI50 [16]: 3 nM
GI50 (M14): 3 nM
GI50 (SK-MEL-2): 4 nM
GI50 (SK-MEL-28): 8 nM
GI50 (SK-MEL-5): 4 nM
GI50 [17]: 6 nM
GI50 [18]: 15 nM
GI50 [19]: 2 nM
GI50 [20]: 14 nM
GI50 [21]: 59 nM
GI50 (786-0): 100 nM
GI50 (A498): 6 nM
GI50 (ACHN): 6 nM
GI50 (CAKI-1): 26 nM
GI50 [22]: 19 nM

COc1ccc(/C=C/c2cc(OC)cc(OC)c2/C=C(\C#N)c2ccc(OC)cc2)cc1
GI50 (CCRF-CEM): 750 nM
GI50 [1]: 1660 nM
GI50 (K562): 430 nM
GI50 [2]: 4380 nM
GI50 [3]: 1160 nM
GI50 (SR): 910 nM
GI50 (A549): 910 nM
GI50 [4]: 970 nM
GI50 (NCI-H522): 240 nM
GI50 [6]: 1240 nM
GI50 [7]: 2490 nM
GI50 [8]: 490 nM
GI50 [9]: 650 nM
GI50 (HT-29): 690 nM
GI50 (KM12): 780 nM
GI50 [10]: 500 nM
GI50 [11]: 4710 nM
GI50 [12]: 360 nM
GI50 [13]: 270 nM
GI50 [14]: > 100000 nM
GI50 [15]: 470 nM
GI50 (U-251): 640 nM
GI50 (M14): 1380 nM
GI50 (MDA-MB-435): 240 nM
GI50 (SK-MEL-28): 750 nM
GI50 (SK-MEL-5): 2280 nM
GI50 [17]: 700 nM
GI50 [18]: 2350 nM
GI50 [19]: 630 nM
GI50 [20]: 500 nM
GI50 (NCI/ADR-RES): 650 nM
GI50 [21]: 1350 nM
GI50 (786-0): 1720 nM
GI50 (A498): 380 nM
GI50 (ACHN): 830 nM
GI50 (CAKI-1): 500 nM
GI50 [22]: 810 nM
GI50 (MCF7): 390 nM
GI50 (MDA-MB-231): 2780 nM
GI50 [23]: 680 nM
GI50 (MDA-MB-468): 1720 nM

COc1ccc(/C=C(\C#N)c2cc(OC)c(OC)c(OC)c2)cc1
GI50 (CCRF-CEM): 30 nM
GI50 [1]: 20 nM
GI50 (K562): < 10 nM
GI50 [2]: 30 nM
GI50 [3]: 30 nM
GI50 (SR): < 10 nM
GI50 (A549): 10 nM
GI50 [4]: 30 nM
GI50 [5]: 20 nM
GI50 (NCI-H23): 50 nM
GI50 (NCI-H522): < 10 nM
GI50 [6]: 10 nM
GI50 [7]: 40 nM
GI50 [8]: < 10 nM
GI50 [9]: < 10 nM
GI50 (HT-29): < 10 nM
GI50 (KM12): < 10 nM
GI50 [10]: 10 nM
GI50 [11]: 40 nM
GI50 [12]: < 10 nM
GI50 [13]: < 10 nM
GI50 [14]: 60 nM
GI50 [15]: < 10 nM
GI50 (U-251): 20 nM
GI50 [16]: 10 nM
GI50 (M14): 10 nM
GI50 (MDA-MB-435): < 10 nM
GI50 (SK-MEL-2): 80 nM
GI50 (SK-MEL-5): 10 nM
GI50 [17]: < 10 nM
GI50 [18]: 20 nM
GI50 [19]: < 10 nM
GI50 [20]: 10 nM
GI50 (NCI/ADR-RES): < 10 nM
GI50 [21]: < 10 nM
GI50 (786-0): 20 nM
GI50 (A498): < 10 nM
GI50 (ACHN): 10 nM
GI50 [22]: < 10 nM
GI50 (MCF7): < 10 nM
GI50 (MDA-MB-231): 30 nM
GI50 [23]: < 10 nM
GI50 (MDA-MB-468): 20 nM
